Bounds are passed on as bounds.

Assay [1] has as its target T1, D(2) dopamine receptor (Rattus norvegicus, UniProt P61169). In words: Inhibition of [3H]spiperone binding to rat striatal dopamine receptor D2 was determined in vitro. The essentials: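 Rat striatal membranes in 0.05 M Tris-HCl pH 7.6 with 0.1% ascorbic acid and salts, at 5 mg wet weight/mL. Incubated with [3H]spiperone at 37 °C for 10 min. Nonspecific binding defined with 1 μM (+)-butaclamol. Bound ligand separated by glass-fibre filtration and counted by liquid scintillation. IC50 by log-logit regression.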

Assay [2] relates to Rattus norvegicus. As to the kind of experiment: Block of apomorphine-induced response measured as hypothermia injected ip 30 min prior to apomorphine hydrochloride(1 mg/kg, sc). The format is functional. The essentials: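 Male Sprague-Dawley rats (200–250 g) housed at 21 ± 0.5 °C, groups of n = 6, given saline or compound ip 30 min before apomorphine HCl 1 mg/kg sc. Rectal core temperature taken before dosing, before apomorphine and 15 min after it. Changes are percent of control mean.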

The species named for assay [3] is Rattus norvegicus. As to the kind of experiment: The catalepsy was measured in rat by using bar test. The assay is classed as functional. The essentials: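 Horizontal bar 7 cm high, 1.5 cm diameter. Rat forepaws placed over it at 20, 40, 60, 90, 120 and 240 min after ip dosing. Descent latency timed, 60 s cutoff. Cataleptic = mean over 15 s from the three longest latencies. Saline controls included.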

Assay [4] concerns Rattus norvegicus. As to the kind of experiment: Block of apomorphine-induced response measured as hyperactivity injected ip 60 min prior to apomorphine hydrochloride(1 mg/kg, sc). The assay is classed as functional. The essentials:
(§1)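 Male Sprague-Dawley rats (270–325 g). Compounds in saline or acetic acid/water given ip (5 ml/kg) 60 min before apomorphine HCl 1 mg/kg sc into neck. […] At least six dose levels, 6–8 rats each. ED50 by regression with Fieller's theorem 95% confidence limits.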

The target of assay [5] is T1, D(2) dopamine receptor. As to the kind of experiment: Inhibition of [3H]raclopride binding to rat striatal dopamine receptor D2. The essentials:
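Rat striatal membranes were homogenised in 0.05 M Tris-HCl pH 7.6, washed by centrifugation, then resuspended with 0.1% ascorbic acid and salts at 5 mg original wet weight/mL. Nonspecific binding was set with 1 μM (+)-butaclamol. Filtration on glass-fibre filters, scintillation counting. Ki by nonlinear regression (LIGAND), Cheng–Prusoff, all experiments pooled.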

For assay [6], the system named is Rattus norvegicus. In words: Block of apomorphine-induced response measured as stereotypies injected ip 60 min prior to apomorphine hydrochloride(1 mg/kg, sc). The format is functional. The essentials:
as §1

The mark [7] stands for this setting: Rattus norvegicus, read-out: ED50.

T1 sequence (P61169 whole entry): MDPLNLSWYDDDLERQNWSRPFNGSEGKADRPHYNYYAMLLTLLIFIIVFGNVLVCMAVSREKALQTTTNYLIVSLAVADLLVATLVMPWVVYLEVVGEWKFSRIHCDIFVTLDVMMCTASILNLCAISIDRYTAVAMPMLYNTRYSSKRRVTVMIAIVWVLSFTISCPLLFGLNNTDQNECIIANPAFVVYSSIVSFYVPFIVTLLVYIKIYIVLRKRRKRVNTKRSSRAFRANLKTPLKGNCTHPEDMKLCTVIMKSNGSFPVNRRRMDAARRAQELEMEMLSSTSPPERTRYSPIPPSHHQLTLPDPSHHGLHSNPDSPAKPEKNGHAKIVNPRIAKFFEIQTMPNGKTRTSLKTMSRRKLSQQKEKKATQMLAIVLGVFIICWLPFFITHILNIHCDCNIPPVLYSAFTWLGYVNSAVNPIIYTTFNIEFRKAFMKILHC

The term IC50 denotes the concentration that gives 50% inhibition. A low value points to higher potency. The compound `COc1cccc(C(=O)NC2CCN(Cc3ccccc3)CC2)c1OC` showed an IC50 on D(2) dopamine receptor [1] of 6.3 nM.
`CCN1CCC[C@H]1CNC(=O)c1c(OC)ccc(Br)c1O`: the ED50 with Rattus norvegicus [2] came out at 0.6 µmol/kg; in the assay listed under Rattus norvegicus [3], 1 µmol/kg.
Regarding `CCN1CCC[C@H]1CNC(=O)c1c(O)c(Br)cc(OC)c1OC`, the ED50 in the assay listed under Rattus norvegicus [3] amounted to 0.13 µmol/kg.
The compound `COc1cc(Br)c(O)c(C(=O)NC2CCN(Cc3ccccc3)CC2)c1OC` registered an IC50 at D(2) dopamine receptor [1] of 0.36 nM.
Still for that read-out and setting: with `CCN1CCC[C@H]1CNC(=O)c1c(OC)c(Cl)cc(Cl)c1OC` the figure was above 10000 nM.
What is called Ki is a dissociation constant, usually derived from enzyme kinetics or from competition with a known ligand. In the case of `COc1ccc(Br)c(O)c1C(=O)NC[C@H]1CCCN1Cc1ccccc1`, the ED50 in the assay with Rattus norvegicus [4] was found to be 5.6 µM/kg; with Rattus norvegicus [6], 18.6 µM/kg. The same compound displayed a Ki at D(2) dopamine receptor [5] of 0.8 nM. On D(2) dopamine receptor [1], this compound had an IC50 of 18 nM.
`COc1cc(Br)cc(C(=O)NC[C@H]2CCCN2Cc2ccc(F)cc2)c1OC` gave an IC50 at D(2) dopamine receptor [1] of 0.65 nM.
On to `CCN1CCC[C@H]1CNC(=O)c1cccc(OC)c1OC`, for which, on D(2) dopamine receptor [1], the IC50 is 52 nM.
On the same count and under the same terms, the figure for `COc1c(Cl)cc(Cl)c(O)c1C(=O)NC1CCN(Cc2ccccc2)CC1` is 5.4 nM.
As for `COc1ccc(Br)c(O)c1C(=O)NC[C@H]1CCCN1Cc1ccc(F)cc1`, the ED50 with Rattus norvegicus [2] came out at 1.7 µmol/kg; in the assay on Rattus norvegicus [4] (setting [7]), 2 µmol/kg; in the assay filed under Rattus norvegicus [3], 27 µmol/kg; in the assay on Rattus norvegicus [6] (setting [7]) it was 13.2 µmol/kg. For the same compound, on D(2) dopamine receptor [5], the Ki was found to be 0.43 nM. This compound registered an IC50 on D(2) dopamine receptor [1] of 28 nM.
On to `COc1cc(Br)c(O)c(C(=O)NC[C@H]2CCCN2Cc2ccc(F)cc2)c1OC`, for which the ED50 in the assay on Rattus norvegicus [2] came out at 1.3 µmol/kg; in the assay with Rattus norvegicus [4] (setting [7]), 1.5 µmol/kg; in the assay listed under Rattus norvegicus [3], 13 µmol/kg; with Rattus norvegicus [6] (setting [7]), 2.4 µmol/kg. Besides, affinity at D(2) dopamine receptor [5] was put at a Ki of 0.19 nM.
Regarding `COc1ccc(Br)c(O)c1C(=O)NCC1CCCN1Cc1ccccc1` (single isomer, unassigned), the ED50 in the assay on Rattus norvegicus [4] and in the assay on Rattus norvegicus [6] was above 80 µM/kg each time. Besides, on D(2) dopamine receptor [1], the IC50 was 2680 nM.
Consider `COc1cccc(C(=O)NC[C@H]2CCCN2Cc2ccccc2)c1OC`, for which the IC50 at D(2) dopamine receptor [1] came out at 21 nM.
The same measure, in the same setting: the figure for `COc1c(Cl)cc(Cl)c(OC)c1C(=O)NC[C@H]1CCCN1Cc1ccc(F)cc1` is 2380 nM; for `CCc1cc(Cl)c(OC)c(C(=O)NC[C@H]2CCCN2Cc2ccc(F)cc2)c1O` it is 29 nM; for `COc1c(Cl)cc(Cl)c(OC)c1C(=O)NC1CCN(Cc2ccccc2)CC1` it is 3450 nM.
As to `COc1cc(Br)c(OC)c(C(=O)NC[C@H]2CCCN2Cc2ccc(F)cc2)c1O`, the IC50 at D(2) dopamine receptor [1] was determined as 124 nM.
As to `CCN1CCC[C@H]1CNC(=O)c1cc(Br)cc(OC)c1OC`, the ED50 in the assay with Rattus norvegicus [2] came to 0.005 µmol/kg; in the assay listed under Rattus norvegicus [3], 0.39 µmol/kg. This compound came in with a Ki on D(2) dopamine receptor [5] of 0.018 nM.
With `COc1cc(Br)cc(C(=O)NC[C@@H]2CCCN2Cc2ccc(F)cc2)c1OC`, the IC50 at D(2) dopamine receptor [1] was found to be 126 nM.
In turn, `CCN1CCC[C@H]1CNC(=O)c1c(O)c(Cl)cc(Cl)c1OC` [RACLOPRIDE] registered an ED50 in the assay filed under Rattus norvegicus [3] of 10 µmol/kg.
Take `COc1cc(Br)cc(C(=O)NC[C@H]2CCCN2Cc2ccccc2)c1OC`: the ED50 with Rattus norvegicus [4] (setting [7]) worked out at 1.2 µmol/kg; in the assay on Rattus norvegicus [6] (setting [7]) it was 1.4 µmol/kg. The compound further registered a Ki at D(2) dopamine receptor [5] of 0.024 nM. At D(2) dopamine receptor [1], this compound showed an IC50 of 1.4 nM.
Compound `COc1ccc(Br)c(O)c1C(=O)NC1CCN(Cc2ccccc2)CC1` returned an IC50 at D(2) dopamine receptor [1] of 41 nM.
On the same count and under the same terms, with `COc1cc(Br)c(OC)c(C(=O)NC[C@H]2CCCN2Cc2ccc(F)cc2)c1OC` the figure was 2210 nM; with `COc1c(Cl)cc(Cl)c(O)c1C(=O)NC[C@H]1CCCN1Cc1ccc(F)cc1`, 21 nM; with `CCc1cc(Cl)c(OC)c(C(=O)NC2CCN(Cc3ccccc3)CC2)c1O`, 9.4 nM.
Same read-out and setting: with `COc1ccc(Br)c(O)c1C(=O)NCC1CCCN1Cc1ccccc1` (racemic) the figure was 36 nM.
Still for that read-out and setting: with `COc1cc(Br)c(OC)c(C(=O)NC[C@H]2CCCN2Cc2ccccc2)c1OC` the figure was 1860 nM.

Values taken from ChEMBL document CHEMBL1125646, “Potential antipsychotic agents. 9. Synthesis and stereoselective dopamine D-2 receptor blockade of a potent class of substituted (R)-N-[(1-benzyl-2-pyrrolidinyl)methyl]benzamides. Relations to other side chain congeners” (J Med Chem, 1991).
